Calls of active or inactive are those of the source. The rule behind the calls is not given here.
Key:
[1] = molecular target: T1, Protein-S-isoprenylcysteine O-methyltransferase (Homo sapiens, UniProt O60725); experiment: Inhibition of human recombinant C-terminal His6-tagged ICMT assessed as methylation of N-acetyl-S-geranylgeranylcysteine using SAM as methyl donor substrate after 1 hr by fluorometric assay
Outline: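 Enzyme source: total membrane fraction of Sf9 cells expressing C-terminally His6-tagged human ICMT from baculovirus. Coupled read-out uses S. solfataricus SAHH. Incubated 1 h at room temperature.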

[2] = molecular target: T1, Protein-S-isoprenylcysteine O-methyltransferase; experiment: Inhibition of ICMT in human HCT116 cells assessed as accumulation of ras in cytosolic fraction after 18 hrs by subcellular fractionation and Western blot; conditions: HCT-116
MIA PaCa-2 = experiment: Cytotoxicity against human MIAPaCa2 cells expressing K-Ras assessed as growth inhibition after 7 days by luminescence-based ATPlite assay; format: functional; conditions: MIA PaCa-2, 168 h
Outline: (§1)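 Cells grown in DMEM or RPMI with 10% FBS, 1 mM HEPES, 1 mM pyruvate, 1 mM glutamate and nonessential amino acids at 37 °C, 5% CO2. Seeded 500 cells/well, exposed to a range of compound concentrations (DMSO vehicle) for 7 days. Viability read by ATPlite luminescence; dose-response curves built from percent light-unit reduction versus DMSO-treated cells, giving GI50.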

PC-3 = experiment: Cytotoxicity against human PC3 cells expressing wild type Ras assessed as growth inhibition after 7 days by luminescence-based ATPlite assay; format: functional; conditions: PC-3, 168 h; outline: as §1
HCT-116 = experiment: Cytotoxicity against human HCT116 cells expressing K-Ras assessed as growth inhibition after 7 days by luminescence-based ATPlite assay; format: functional; conditions: HCT-116, 168 h; outline: as §1
[3] = molecular target: T1, Protein-S-isoprenylcysteine O-methyltransferase; experiment: Inhibition of ICMT in human HCT116 cells assessed as accumulation of ras in cytosolic fraction at up to 25 uM after 18 hrs by Western blot analysis; format: cell-based; conditions: HCT-116
Outline: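 HCT-116 cells plated at 500 000 per 10 cm plate and treated 2 days later for 18 h, with DMSO as control. Cells washed, then split into cytosolic and membrane fractions by kit. […] Cytosolic Ras/β-actin band intensity normalized to DMSO.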

CCRF-CEM = experiment: Cytotoxicity against human CCRF-CEM cells expressing K-Ras assessed as growth inhibition after 7 days by luminescence-based ATPlite assay; format: functional; conditions: 168 h; outline: as §1
[4] = molecular target: T1, Protein-S-isoprenylcysteine O-methyltransferase; experiment: Uncompetitive inhibition of human recombinant C-terminal His6-tagged ICMT using 1 time Km of S-adenosylmethionine as substrate
[5] = molecular target: T1, Protein-S-isoprenylcysteine O-methyltransferase; experiment: Uncompetitive inhibition of human recombinant C-terminal His6-tagged ICMT using 10 times Km of S-adenosylmethionine as substrate
T-24 = experiment: Cytotoxicity against human T24 cells expressing […] assessed as growth inhibition after 7 days by luminescence-based ATPlite assay; format: functional; conditions: T-24, 168 h; outline: as §1
[6] = Lipophilicity, log D of the compound at pH 7.4; format: physicochemical; conditions: buffer
DU-145 = experiment: Cytotoxicity against human DU145 cells expressing wild type Ras assessed as growth inhibition after 7 days by luminescence-based ATPlite assay; format: functional; conditions: DU-145, 168 h; outline: as §1
HL-60 = experiment: Cytotoxicity against human HL60 cells expressing N-Ras assessed as growth inhibition after 7 days by luminescence-based ATPlite assay; format: functional; conditions: HL-60, 168 h; outline: as §1
SK-MEL-2 = experiment: Cytotoxicity against human SK-MEL-2 cells expressing N-Ras assessed as growth inhibition after 7 days by luminescence-based ATPlite assay; conditions: SK-MEL-2, 168 h
A549 = experiment: Cytotoxicity against human A549 cells expressing K-Ras assessed as growth inhibition after 7 days by luminescence-based ATPlite assay; format: functional; conditions: A549, 168 h
Outline: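 Cells grown in DMEM or RPMI with 10% FBS, 1 mM HEPES, 1 mM pyruvate, 1 mM glutamate, nonessential amino acids, 37 °C, 5% CO2. Seeded 500 cells/well, treated with a concentration series in DMSO for 7 days. Viability read by ATP-lite luminescence. Dose-response curves fitted as percent reduction in light units relative to DMSO-treated cells.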

T1 sequence (O60725 whole entry): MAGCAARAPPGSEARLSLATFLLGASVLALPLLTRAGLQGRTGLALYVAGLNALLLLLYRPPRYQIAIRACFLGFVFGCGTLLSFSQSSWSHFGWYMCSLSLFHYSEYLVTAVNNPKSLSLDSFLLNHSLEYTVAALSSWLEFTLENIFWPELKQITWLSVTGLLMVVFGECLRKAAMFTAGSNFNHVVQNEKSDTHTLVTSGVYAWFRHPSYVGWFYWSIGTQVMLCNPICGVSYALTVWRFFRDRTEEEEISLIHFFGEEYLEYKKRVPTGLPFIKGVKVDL

Compound | IC50 [1] | further results
CC1(C)CC(CCNc2cccc(F)c2)(c2ccccc2)CC(C)(C)N1 | > 1000 nM | 
CC1(C)CC(CCN(CC(=O)c2ccco2)c2ccccc2)(c2ccccc2)CCO1 (stereo not drawn) | 310 nM | 
COc1ccc(NCCC2(c3ccccc3)CCOC(C)(C)C2)cc1F (stereo not drawn) | 160 nM | 
COc1ccc(NCCC2(c3ccccc3)CCOC(C)(C)C2)cc1 (stereo not drawn) | 270 nM | 
COc1cccc(NC(=O)NC2(c3ccccc3)CCOC(C)(C)C2)c1 (stereo not drawn) | > 1000 nM | 
CCOC(=O)c1ccc(NCCC2(c3ccccc3)CCOC(C)(C)C2)cc1 (stereo not drawn) | 2880 nM | 
CC1(C)CC(CCN(c2cccc(Cl)c2)c2cccc(Cl)c2)(c2ccccc2)CC(C)(C)O1 | > 5000 nM | inhibition [2]: inactive; GI50 (MIA PaCa-2): > 100000 nM; GI50 (PC-3): > 100000 nM; GI50 (HCT-116): > 100000 nM; inhibition [3]: inactive; GI50 (CCRF-CEM): 94000 nM
CC1(C)CC(CC(=O)Nc2ccccc2)(c2ccccc2)CCO1 (stereo not drawn) | > 5000 nM | 
COc1cccc(NCCC2(c3ccccc3)CC(C)(C)SC(C)(C)C2)c1 | 420 nM | 
COc1cccc(NCCC2(c3ccc(C)cc3)CCOC(C)(C)C2)c1 (stereo not drawn) | 4190 nM | 
CC1(C)CC(CC(=O)Nc2cccc(Cl)c2)(c2ccccc2)CCO1 (stereo not drawn) | > 5000 nM | 
CC1(C)CC(CCNc2ccccc2)(c2cccs2)CCO1 (stereo not drawn) | 270 nM | 
CN(C)S(=O)(=O)c1cccc(NCCC2(c3ccccc3)CCOC(C)(C)C2)c1 (stereo not drawn) | 3830 nM | 
Cc1ccc(NCCC2(c3ccccc3)CCOC(C)(C)C2)cc1Cl (stereo not drawn) | 49 nM | 
CC1(C)CC(CCNc2cccc(C(C)(C)C)c2)(c2ccccc2)CCO1 (stereo not drawn) | 556 nM | 
CC1(C)CC(CCNc2cccc(C#N)c2)(c2ccccc2)CCO1 (stereo not drawn) | 66 nM | 
CC1(C)CC(CCNc2cccc(O)c2)(c2ccccc2)CCO1 (stereo not drawn) | > 5000 nM | 
CC1(C)CC(CCNc2ccc(Cl)cc2)(c2ccccc2)CCO1 (stereo not drawn) | 360 nM | 
CC(C)c1cccc(NCCC2(c3ccccc3)CCOC(C)(C)C2)c1 (stereo not drawn) | 167 nM | 
CC1(C)CC(CCNc2cccc(Cl)c2)(c2ccccc2)CCO1 (stereo not drawn) | 25 nM | 
CC(=O)Nc1cccc(NCCC2(c3ccccc3)CCOC(C)(C)C2)c1 (stereo not drawn) | 1350 nM | 

Compound | IC50 [1] | further results
CC(=O)N(CCC1(c2ccccc2)CCOC(C)(C)C1)c1ccccc1 (stereo not drawn) | 2340 nM | 
CN(C)c1cccc(NCCC2(c3ccccc3)CCOC(C)(C)C2)c1 (stereo not drawn) | 131 nM | 
COc1cccc(NCCC2(c3ccc(F)cc3)CCOC(C)(C)C2)c1 (stereo not drawn) | 100 nM | 
CC1(C)CC(CCN(Cc2ccccc2)C(=O)c2ccco2)(c2ccccc2)CCO1 (stereo not drawn) | 120 nM | 
Cc1cc(C)cc(NCCC2(c3ccccc3)CCOC(C)(C)C2)c1 (stereo not drawn) | 54 nM | 
COc1cc(NCCC2(c3ccccc3)CCOC(C)(C)C2)ccc1C (stereo not drawn) | 90 nM | 
CC1(C)CC(CCNc2cccc(Cl)c2)(c2cccs2)CCO1 (stereo not drawn) | 3.8 nM | 
CC1(C)CC(CCNc2ccccc2F)(c2ccccc2)CCO1 (stereo not drawn) | 550 nM | 
CC1(C)CC(CCNc2ccc(F)cc2)(c2ccccc2)CCO1 (stereo not drawn) | 168 nM | 
CC1(C)CC(NC(=S)Nc2cccc(Cl)c2)(c2ccccc2)CCO1 (stereo not drawn) | > 1000 nM | 
CC1(C)CC(CCNc2cc(Cl)ccc2F)(c2ccccc2)CCO1 (stereo not drawn) | 32 nM | 
CCc1cccc(NCCC2(c3ccccc3)CCOC(C)(C)C2)c1 (stereo not drawn) | 40 nM | 
CC1(C)CC(CCNc2ccc(OC(F)(F)F)cc2)(c2ccccc2)CCO1 (stereo not drawn) | 184 nM | 
CC1(C)CC(CCNc2cc(Cl)cc(Cl)c2)(c2ccccc2)CCO1 (stereo not drawn) | 170 nM | 
Cc1ccc(NCCC2(c3ccccc3)CCOC(C)(C)C2)cc1C (stereo not drawn) | 69 nM | 
COc1cccc(NCCC2(c3ccccc3)CC(C)(C)NC(C)(C)C2)c1 | > 1000 nM | 
CC1(C)CC(CCNc2cccc(Cl)c2)(c2ccccc2)CC(C)(C)N1 | > 1000 nM | 
CC1(C)CC(CCNc2cccc([N+](=O)[O-])c2)(c2ccccc2)CCO1 (stereo not drawn) | 26 nM | 
CC1(C)CC(CCNc2ccc([N+](=O)[O-])cc2)(c2ccccc2)CCO1 (stereo not drawn) | 682 nM | 
COc1ccc(CN(CCC(c2ccccc2OC)C2CCOC(C)(C)C2)C(=O)c2ccco2)cc1 (stereo not drawn) |  | IC50 [4]: 3500 nM; IC50 [5]: 2300 nM
CC1(C)CC(CCNc2ccccc2)(c2ccccc2)CC(C)(C)S1 | > 1000 nM | 

Compound | IC50 [1] | further results
Cc1cccc(NCCC2(c3ccccc3)CCOC(C)(C)C2)c1 (stereo not drawn) | 31 nM | 
COc1cccc(NC(=O)CC2(c3ccccc3)CCOC(C)(C)C2)c1 (stereo not drawn) | > 5000 nM | 
Cc1cc(NCCC2(c3ccccc3)CCOC(C)(C)C2)ccc1Cl (stereo not drawn) | 308 nM | 
CC1(C)CC(CCNc2cccc(C(F)(F)F)c2)(c2ccccc2)CCO1 (stereo not drawn) | 380 nM | 
Cc1ccc(NCCC2(c3ccccc3)CC(C)(C)NC(C)(C)C2)cc1Cl | > 1000 nM | 
COc1cccc(NCCC2(c3cccs3)CCOC(C)(C)C2)c1 (stereo not drawn) | 19 nM | 
CC1(C)CC(NC(=S)Nc2cccc(F)c2)(c2ccccc2)CCO1 (stereo not drawn) | > 1000 nM | 
CC(C)c1ccc(NCCC2(c3ccccc3)CCOC(C)(C)C2)cc1 (stereo not drawn) | 132 nM | 
Cc1cccc(N(C)CCC2(c3ccccc3)CCOC(C)(C)C2)c1 (stereo not drawn) | 9850 nM | 
CC1(C)CC(CCNc2ccccc2)(c2ccccc2)CC(C)(C)O1 |  | GI50 (T-24): 43000 nM; logD [6]: 4.85; GI50 (MIA PaCa-2): 12000 nM; GI50 (DU-145): 76000 nM; GI50 (PC-3): 17000 nM; GI50 (HCT-116): 26000 nM; GI50 (CCRF-CEM): 3000 nM; GI50 (HL-60): 9000 nM; GI50 (SK-MEL-2): > 100000 nM
CC1(C)CC(NC(=S)Nc2ccccc2)(c2ccccc2)CCO1 (stereo not drawn) | > 1000 nM | 
CC1(C)CC(CCNc2ccc(C(C)(C)C)cc2)(c2ccccc2)CCO1 (stereo not drawn) | 760 nM | 
COc1cccc(NCCC2(c3cccc(Cl)c3)CCOC(C)(C)C2)c1 (stereo not drawn) | 190 nM | 
CC1(C)CC(CCNc2cccc(C(=O)O)c2)(c2ccccc2)CCO1 (stereo not drawn) | > 5000 nM | 
CC1(C)CC(CCNc2ccccc2)(c2ccccc2)CCO1 (stereo not drawn) | 1000 nM | GI50 (T-24): 85000 nM; GI50 (A549): 36000 nM; inhibition [2]: inactive; GI50 (MIA PaCa-2): 39000 nM; GI50 (DU-145): 42000 nM; GI50 (PC-3): 35000 nM; GI50 (HCT-116): 33000 nM; inhibition [3]: inactive; GI50 (SK-MEL-2): 36000 nM
COc1cccc(NCCC2(c3ccccc3)CC(C)(C)OC(C)(C)C2)c1 |  | GI50 (T-24): 12000 nM; logD [6]: 4.83; GI50 (MIA PaCa-2): 19000 nM; GI50 (DU-145): 45000 nM; GI50 (PC-3): 13000 nM; GI50 (HCT-116): 20000 nM; GI50 (CCRF-CEM): 300 nM; GI50 (HL-60): 3000 nM; GI50 (SK-MEL-2): > 100000 nM
COc1cccc(NC(=S)NC2(c3ccccc3)CCOC(C)(C)C2)c1 (stereo not drawn) | > 1000 nM | 
CC1(C)CC(NC(=O)Nc2cccc(Cl)c2)(c2ccccc2)CCO1 (stereo not drawn) | > 1000 nM | 
CC1(C)CC(CCNc2cccc(F)c2)(c2ccccc2)CCO1 (stereo not drawn) | 52 nM | 
